MPTP inh = mitochondrial permeability transition pore inhibitors, primary screen, biochemical, isolated mouse mitochondria, absorbance; Ca2+ swelling absorbance, 30 min; inhibition, % at 10 µM; actives 1.4% (n = 360,000); AID 602449, 2012;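 active = inhibition of 50% or more, scaled per plate between neutral and stimulator controls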
Lmaj promast = Leishmania major promastigote growth inhibition, primary screen | Leishmania major promastigotes, resazurin fluorescence viability | inhibition, % at 10 µM | actives 9% (n = 200,000); in the data active = inhibition above about 50%;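 note: promastigotes grown with compound for 44 hours at 28 °C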
Hep lipid drop = inhibitors of hepatocyte lipid droplet formation, primary screen, imaging, high-throughput imaging, BODIPY stain; actives 0.4% (n = 240,000); AML12 mouse hepatocytes, oleate lipid droplets; inhibition, % at 6.5 µM;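 active = lipid droplet intensity inhibited by at least 50%, with more than 500 cells counted; inconclusive = wells with under 300 cells, treated as cytotoxic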
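System: AML12 hepatocytes (mouse). Probe or stimulus: oleic acid at 100 µM to induce lipid droplet formation. Times: overnight treatment with compound plus oleate. Detection: Image-based BODIPY and DAPI two-channel analysis. Evaluation: percent inhibition of filter-corrected integrated lipid droplet intensity per well.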
T cruzi repl = inhibitors of intracellular T. cruzi growth, primary screen, luminescence, NIH3T3 host cells. T. cruzi beta-gal in NIH3T3, 90 h. inhibition, % (no concentration beside the values). actives 1.4% (n = 300,000);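 active = mean inhibition across valid replicates above about 55%, limit read from the data; inconclusive = mean below that limit but half or more replicates reach it; inactive = mean below it, under half of replicates reach it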;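 note: signal also drops with host cell toxicity which is not excluded here; higher percent means less beta-gal luminescence so fewer parasites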
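Material: NIH/3T3 host cells with β-galactosidase reporter T. cruzi; Input: 5,000 host fibroblasts per well; Medium: DMEM, 2% fetal bovine serum; Compound: 50 nL DMSO compound solution per well; Schedule: 3 h host attachment, then at least 90 h co-culture; Detection: luminescent β-galactosidase signal after 60 min lysis.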
Redox H2O2 prof = compounds producing H2O2 with reducing agent – biochemical, NIH compound library profiling, artefact control for MLSCN library redox annotation, primary screen; DTT-dependent redox cycling H2O2, phenol red/HRP absorbance; 100% = 100 µM peroxide control, 0% = buffer; activation, % at 10 µM; actives 0.03% (n = 200,000);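 active = activation of at least 50% relative to the plate's high and low controls in the primary single-dose screen; inactive = activation below 50%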;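 note: compound incubated with DTT at 0.8 mM final as the reducing agent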
Numbers stand for hits; 0 = inactive; ? = inconclusive; - = no result shown. This excerpt belongs to a sample that is enriched for hits.

SMILES	MPTP inh	Lmaj promast	Hep lipid drop	T cruzi repl	Redox H2O2 prof
CC(C)(C)c1nnc(NS(=O)(=O)c2cc(Cl)ccc2Cl)s1	0	-	0	0	-
Cc1ccc(SCC(=O)Nc2nnc(C(C)(C)C)s2)cc1	0	-	0	0	-
OCCN1CCN(Cc2cccc(Oc3ccc(Cl)cc3)c2)CC1	0	99	-	61	0
CC(=O)N1CCN(c2ccc(NCc3ccc(C)s3)cc2)CC1	0	0	-	0	0
CCN1CCN(Cc2c(O)ccc3c(=O)c(-c4ccc(OC)c(OC)c4)c(C)oc23)CC1	0	100	-	0	0
CCCCNC(=O)CSc1nc2ccccc2c(=O)n1C1CCCC1	0	95	-	0	0
O=C(CNC(=O)c1ccc(S(=O)(=O)N2CCCC2)cc1)N/N=C/c1ccccc1Cl	0	94	0	0	0
COC(=O)C1CCN(C(=O)COC(=O)CCc2nc3ccccc3c(=O)[nH]2)CC1	0	0	0	0	0
COc1ccc(Br)cc1/C=C/C(=O)Nc1c(C)cccc1C	0	62	-	0	0
COc1cccc(/C=C/C(=O)c2c(O)cc(C)oc2=O)c1O	0	96.6	-	0	0
CC(NCC(O)COC1CCC(C(C)(C)C)CC1)c1ccccc1 (stereo unspecified)	0	100	0	75	0
Cc1onc(-c2ccccc2)c1C(=O)Nc1ccc(S(=O)(=O)NC(C)(C)C)cc1	0	0	0	0	0
Cc1ccc(S(=O)(=O)N2CCCCC2)cc1NC(=O)c1ccccc1Cl	0	-	-	-	-
COc1cccc(OC)c1CN1CCCC(C(=O)c2ccccc2SC)C1 (stereo unspecified)	0	65	0	0	0
COc1cc(Cl)c(C)cc1NC(=O)c1cc(S(=O)(=O)N(C)C)ccc1N1CCCC1	0	0	0	0	0
Cc1ccc(-n2c(SCC(=O)N3CCCc4ccccc43)nnc2-c2cccnc2)c(C)c1	0	59	0	0	0
CCC(NC(=O)c1ccccc1NC(=O)c1ccco1)C(=O)O (stereo unspecified)	0	89	-	-	0
CCCCSc1nc(C)cc(SCC(=O)N/N=C/c2ccccc2)n1	0	0	0	0	0
CC(C)C(c1nnnn1C1CCCC1)N(C)C1CCCCC1 (stereo unspecified)	0	0	0	0	0
Cc1cc(/N=C/C=C2\N(C)c3ccccc3C2(C)C)n(CCC#N)n1	0	100.5	-	0	0
CC(C)C[C@H](NC(=O)OC(C)(C)C)c1nnc(SCc2cccc(F)c2)o1	0	69	0	0	0
CN(C(=O)c1nn(C)c2c1CS(=O)(=O)c1ccccc1-2)c1cccc(Cl)c1	0	-	0	0	-
O=C(COC(=O)c1ccc2ncsc2c1)Nc1ncc(Cl)cc1Cl	0	0	0	0	0
COc1ccc(/C=N/NC(=O)COc2cc(C)cc(C)c2)cc1COC(C)=O	0	0	0	0	0
C[C@H](CO)N1C[C@H](C)[C@@H](CN(C)S(=O)(=O)c2ccccc2)Oc2ccc(NC(=O)CCN3CCOCC3)cc2C1=O	0	-	-	-	-
SMILES	MPTP inh	Lmaj promast	Hep lipid drop	T cruzi repl	Redox H2O2 prof
Cc1ccc2c(c1)nnn2C1CCN(CC(=O)Nc2ccccc2N2CCOCC2)CC1	0	59	-	0	0
CCc1nc(Nc2ccc(N3CCN(C(C)=O)CC3)cc2)c2oc3ccccc3c2n1	0	0	-	0	0
N=C1S/C(=C\c2ccco2)C(=O)N1c1nccs1	0	90	0	56	0
Cc1ccc(NS(=O)(=O)c2ccc(NC(=O)c3cccc(NC(=O)C(C)C)c3)cc2)cc1	0	56	-	0	0
COc1ccc(CNCc2cccc(Oc3ccccc3)c2)cc1	0	87.1	0	0	0
COc1ccc(N2CCN(CCCNC(=O)Nc3ccccc3)CC2)cc1	0	0	0	0	0
COc1cc(C(=O)OCC(=O)NC2CCCCC2)cc(OC)c1OC	0	-	-	-	-
CCOC(=O)C1CCN(C(=O)CNC(=O)Cn2c(C)cc3ccccc3c2=O)CC1	0	-	0	0	-
O=c1[nH]cnc(O)c1C(c1ccc([N+](=O)[O-])cc1)c1c(O)nc[nH]c1=O	0	-	0	0	-
C=CCc1cccc(/C=N/NC(=O)CNc2ccccc2)c1O	0	0	0	0	0
O=C(CN1CCC(Cc2ccccc2)CC1)N1CCc2ccccc2C1	0	79	0	0	0
O=C(COC(=O)c1c2c(nc3ccccc13)CCCCC2)c1ccc(Cl)s1	0	61.6	0	0	0
Cc1ccc(C(C)C)c(OCCn2ccnc2C)c1	0	-	0	0	-
Cc1ccc(-c2nc(-c3cccnc3)sc2CC(=O)O)cc1	0	-	0	0	-
COc1ccccc1/C=C/C=N\N1CCN(Cc2ccccc2Cl)CC1	0	65	0	0	0
CCCC[n+]1c2ccccc2cc2ccccc21	0	-	0	68	-
O=C(COC(=O)c1ccc(-n2cnnn2)cc1)c1ccc(Br)cc1	0	-	-	-	-
O=C1OCC(CO)(CO)N=C1NNc1cc(Cl)ccc1Cl	0	97.3	0	0	0
Cc1ccc(S(=O)(=O)Nc2cc(C(=O)NCCN3CCCC3)ccc2N2CCCCC2)cc1	0	99	-	0	0
CN(C)CCCN(C(=O)c1ccc2c(c1)CCCC2)c1nc2cc3c(cc2s1)OCO3	0	-	0	0	-
CCOC(=O)Cn1nnnc1CN(Cc1cccs1)Cc1cc2cc(C)cc(C)c2[nH]c1=O	0	0	-	0	0
COc1cc(C(=O)NCc2nnc(SCC(=O)Nc3nc4ccccc4s3)o2)cc(OC)c1OC	0	71	0	0	0
CCOc1ccc(C(=O)C(C)OC(=O)c2nc(Cl)ccc2Cl)cc1 (stereo unspecified)	0	-	-	0	-
COc1ccc(OC)c(/C=N/NC(=O)CNC(=O)c2ccc(S(=O)(=O)N3CCOCC3)cc2)c1	0	65	0	0	0
COc1ccccc1C(c1nnnn1Cc1ccccc1)N1CCN(C2CCCC2)CC1 (stereo unspecified)	0	0	0	0	0
SMILES	MPTP inh	Lmaj promast	Hep lipid drop	T cruzi repl	Redox H2O2 prof
O=c1[nH]c(-c2ccccn2)nc(C(F)(F)F)c1Br	0	97	0	66	0
COCCCNC(=O)c1csc([C@@H]2O[C@H](CO)[C@H](O)[C@H](O)[C@H]2O)n1	0	-	-	-	-
CCOc1ccccc1C(=O)N(Cc1ccco1)C1CCS(=O)(=O)C1 (stereo unspecified)	0	0	-	-	0
COCCn1c(-c2ccc(OC)cc2)cnc1SCC(=O)Nc1cccc2ccccc12	0	77	0	0	0
COc1cccc(/C=N/Nc2ncnc(Cl)c2N)c1O	0	100.3	0	0	0
COc1ccc(C2=NN(C(C#N)c3ccc(OC)cc3)C(c3ccccc3)C2)cc1 (stereo unspecified)	0	69	0	0	0

Screens deposited in PubChem by several laboratories.
